Assay results as given in ChEMBL document CHEMBL4257584, “Sterol 14α-Demethylase Structure-Based Optimization of Drug Candidates for Human Infections with the Protozoan Trypanosomatidae” (J Med Chem, 2018).
The source made the active and inactive calls. No cut-off for these calls is given here.

How the values were obtained:
[1] = Intrinsic clearance in human liver microsomes at 1 uM preincubated for 5 mins followed by NADPH addition and measured after 45 mins by LC/MS/MS analysis; type: ADME, microsome; details: read-out: CLH
[2] = Hepatic clearance in human liver microsomes at 1 uM preincubated for 5 mins followed by NADPH addition and measured after 45 mins by LC/MS/MS analysis; type: ADME, microsome
[3] = Intrinsic clearance in Sprague-Dawley rat liver microsomes at 1 uM preincubated for 5 mins followed by NADPH addition and measured after 45 mins by LC/MS/MS analysis; type: ADME, microsome; details: read-out: CLH
[4] = Half life in Sprague-Dawley rat liver microsomes at 1 uM preincubated for 5 mins followed by NADPH addition and measured by LC/MS/MS analysis; type: ADME, microsome; details: microsomes, 1 µM
[5] = Intrinsic clearance in CD1 mouse liver microsomes at 1 uM preincubated for 5 mins followed by NADPH addition and measured after 45 mins by LC/MS/MS analysis; type: ADME, microsome; details: read-out: CLH
[6] = Hepatic clearance in CD1 mouse liver microsomes at 1 uM preincubated for 5 mins followed by NADPH addition and measured after 45 mins by LC/MS/MS analysis; type: ADME, microsome
[7] = Half life in CD1 mouse liver microsomes at 1 uM preincubated for 5 mins followed by NADPH addition and measured by LC/MS/MS analysis; type: ADME, microsome; details: mouse, microsomes, 1 µM
[8] = Drug uptake in BALB/c mouse heart at 25 mg/kg, po via gavage measured after 4 hrs post dose by […]; type: ADME, organism-based; details: read-out: Drug uptake
Summary of the method: (§1)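 BALB/c mice get a single oral gavage dose of 25 mg/kg; tissues are collected 4 h post-dose. About 100 mg tissue is diluted 5-fold in PBS and homogenized. Homogenate is extracted as for plasma (ketoconazole internal standard, acetonitrile extraction) and quantified by HPLC-UV at 291 nm, 0.1 μM detection limit, n=2.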

[9] = Drug uptake in BALB/c mouse lungs at 25 mg/kg, po via gavage measured after 4 hrs post dose by […]; type: ADME, organism-based, Lung; details: read-out: Drug uptake; summary of the method: as §1
[10] = Drug uptake in BALB/c mouse spleen at 25 mg/kg, po via gavage measured after 4 hrs post dose by […]; type: ADME, organism-based; details: read-out: Drug uptake; summary of the method: as §1
[11] = Drug uptake in BALB/c mouse blood at 25 mg/kg, po via gavage measured after 4 hrs post dose by […]; type: ADME, organism-based; details: read-out: Drug uptake; summary of the method: as §1
[12] = Drug uptake in BALB/c mouse brain at 25 mg/kg, po via gavage measured after 4 hrs post dose by […]; type: ADME, organism-based; details: read-out: Drug uptake; summary of the method: as §1
[13] = molecular target: Sterol 14-alpha demethylase (Trypanosoma cruzi (strain CL Brener)) (UniProt Q7Z1V1); assay: Inhibition of Trypanosoma cruzi Y CYP51 expressed in Escherichia coli using [3-3H]-eburicol as substrate after 60 mins by LC-MS analysis
Chain of Sterol 14-alpha demethylase (Trypanosoma cruzi (strain CL Brener)) (Q7Z1V1 whole entry, looked up): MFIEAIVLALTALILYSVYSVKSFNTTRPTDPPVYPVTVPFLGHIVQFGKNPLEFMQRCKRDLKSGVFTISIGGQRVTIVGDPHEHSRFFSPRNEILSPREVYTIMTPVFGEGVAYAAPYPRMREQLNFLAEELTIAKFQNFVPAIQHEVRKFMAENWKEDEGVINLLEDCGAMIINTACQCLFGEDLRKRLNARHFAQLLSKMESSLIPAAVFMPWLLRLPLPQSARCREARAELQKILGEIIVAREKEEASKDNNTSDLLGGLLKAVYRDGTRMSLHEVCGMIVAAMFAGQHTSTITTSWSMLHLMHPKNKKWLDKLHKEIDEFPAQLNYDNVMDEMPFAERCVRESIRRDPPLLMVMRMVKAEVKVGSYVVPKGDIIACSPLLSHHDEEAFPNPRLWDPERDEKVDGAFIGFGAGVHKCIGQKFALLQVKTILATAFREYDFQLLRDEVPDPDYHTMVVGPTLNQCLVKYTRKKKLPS
Summary of the method: (§2)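 Reconstituted reaction: 1 μM purified CYP51, 2 μM T. brucei NADPH-P450 reductase, 100 μM dilauroylphosphatidylcholine, isocitrate dehydrogenase/isocitrate regeneration, 50 mM K phosphate pH 7.2, 10% glycerol. [3-3H]sterol substrate at 50 μM final (eburicol for T. cruzi; obtusifoliol for T. brucei and L. infantum) with inhibitor at 1.1 μM final. Preincubate 60 s at 37 °C, start with 100 μM NADPH, run 60 min, EtOAc extraction. Gives % inhibition of 14α-demethylation, triplicate, mean ± SD.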

[14] = molecular target: Putative lanosterol 14-alpha-demethylase (Leishmania infantum) (UniProt A2TEF2); assay: Inhibition of Leishmania infantum CYP51 expressed in Escherichia coli using [3-3H]-obtusifoliol as substrate after 60 mins by LC-MS analysis; summary of the method: as §2
Chain of Putative lanosterol 14-alpha-demethylase (Leishmania infantum) (A2TEF2 1-480): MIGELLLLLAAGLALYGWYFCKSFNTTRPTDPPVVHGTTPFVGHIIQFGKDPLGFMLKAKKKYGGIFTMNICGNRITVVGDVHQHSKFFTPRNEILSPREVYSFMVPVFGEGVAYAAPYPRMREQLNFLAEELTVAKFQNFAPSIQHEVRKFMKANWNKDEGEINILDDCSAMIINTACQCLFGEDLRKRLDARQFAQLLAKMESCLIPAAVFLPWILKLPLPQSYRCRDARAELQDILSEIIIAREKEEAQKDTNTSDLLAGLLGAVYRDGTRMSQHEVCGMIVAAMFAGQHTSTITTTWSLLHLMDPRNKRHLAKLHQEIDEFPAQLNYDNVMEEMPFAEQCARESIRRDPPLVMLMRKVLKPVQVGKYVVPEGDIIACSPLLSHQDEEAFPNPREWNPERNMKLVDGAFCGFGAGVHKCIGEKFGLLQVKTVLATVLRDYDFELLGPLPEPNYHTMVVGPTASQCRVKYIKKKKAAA

[15] = molecular target: Sterol 14-alpha demethylase (Trypanosoma cruzi (strain CL Brener), UniProt Q7Z1V1); assay: Binding affinity to Trypanosoma cruzi Y CYP51A expressed in Escherichia coli
Chain of Sterol 14-alpha demethylase (Q7Z1V1 whole entry): as the sequence (Q7Z1V1 whole entry, looked up) above
Summary of the method: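 Recombinant CYP51A from Y strain T. cruzi, expressed in E. coli and purified, titrated spectrally at 0.5 μM P450 in 5 cm path cuvettes with ligand over 0.1–1 μM. Type of absorbance change in difference spectra Δ(A430-A411) plotted against ligand concentration. Apparent Kd obtained by fitting to the Morrison quadratic tight-binding equation by nonlinear regression.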

[16] = molecular target: Putative lanosterol 14-alpha-demethylase (Leishmania infantum, UniProt A2TEF2); assay: Binding affinity to Leishmania infantum CYP51 expressed in Escherichia coli
Chain of Putative lanosterol 14-alpha-demethylase (A2TEF2 whole entry): as the sequence (A2TEF2 1-480) above
Summary of the method: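 Purified E. coli-expressed L. infantum CYP51 at 0.5 μM is titrated with ligand at 0.1–1 μM in 5 cm path cuvettes. Difference-spectrum absorbance change Δ(A430−A411) is plotted against ligand concentration. Apparent Kd comes from a Morrison (quadratic) tight-binding fit by nonlinear regression.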

Trypanosoma cruzi [17] = assay: Antiparasitic activity against GFP-expressing Trypanosoma cruzi Tulahuen amastigote formss infected in cardiomyocytes assessed as reduction in rate of parasite multiplication within infected cardiomyocytes measured at 72 hrs post infection by fluorescence microscopy; type: functional, organism-based
Summary of the method: (§3)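 GFP-expressing trypomastigotes (Tulahuen or Y strain) infect cardiomyocyte monolayers at 10 parasites per cell, in DMEM + 10% FBS. Unbound parasites are washed off. At 24 h of infection, inhibitors at 0.5–25 nM in DMSO/DMEM are added and cultured 48 h. Read-out is at 72 h post-infection as GFP fluorescence (RFU) after PBS wash; microscopy uses paraformaldehyde fixation, DAPI and phalloidin stain. Triplicate.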

Trypanosoma cruzi [18] = assay: Antiparasitic activity against GFP-expressing Trypanosoma cruzi Y amastigote formss infected in cardiomyocytes assessed as reduction in rate of parasite multiplication within infected cardiomyocytes measured at 72 hrs post infection by fluorescence microscopy; type: functional, organism-based; summary of the method: as §3
Mus musculus [19] = assay: Toxicity in Swiss Webster mouse assessed as effect on fur profile at 200 mg/kg, po administered as single dose measured after 48 hrs; type: organism-based; details: in vivo
Summary of the method: (§4)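 Swiss Webster mice (21–23 g, n=3) get a single oral 200 mg/kg dose, given as in the PK study. They are inspected for toxic and sub-toxic signs per OECD guidelines (behaviour, motility, neurological state, skin, fur), and body weight is tracked 0–48 h. At 48 h, mice are euthanized and organ weights are normalized to body weight. Blood is taken for haematology and plasma biochemistry.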

[20] = Lipophilicity, log P of the compound; type: physicochemical; details: octanol/water
Mus musculus [21] = assay: Toxicity in Swiss Webster mouse assessed as alteration in body to organ ratio at 200 mg/kg, po administered as single dose measured after 48 hrs; type: organism-based; details: in vivo; summary of the method: as §4
Mus musculus [22] = assay: Toxicity in Swiss Webster mouse assessed as effect on spleen weight at 200 mg/kg, po administered as single dose measured after 48 hrs; type: organism-based; details: in vivo; summary of the method: as §4
Mus musculus [23] = assay: Toxicity in Swiss Webster mouse assessed as effect on liver weight at 200 mg/kg, po administered as single dose measured after 48 hrs; type: organism-based; details: in vivo; summary of the method: as §4
Mus musculus [24] = assay: Toxicity in Swiss Webster mouse assessed as effect on kidney weight at 200 mg/kg, po administered as single dose measured after 48 hrs; type: organism-based; details: in vivo; summary of the method: as §4
Mus musculus [25] = assay: Toxicity in Swiss Webster mouse assessed as effect on heart weight at 200 mg/kg, po administered as single dose measured after 48 hrs; type: organism-based; details: in vivo; summary of the method: as §4
Mus musculus [26] = assay: Toxicity in Swiss Webster mouse assessed as effect on lung weight at 200 mg/kg, po administered as single dose measured after 48 hrs; type: organism-based; details: in vivo; summary of the method: as §4
Mus musculus [27] = assay: Toxicity in Swiss Webster mouse assessed as effect on body weight at 200 mg/kg, po administered as single dose measured after 48 hrs; type: organism-based; details: in vivo; summary of the method: as §4
Mus musculus [28] = assay: Toxicity in Swiss Webster mouse assessed as effect on biochemical plasma parameters at 200 mg/kg, po administered as single dose measured after 48 hrs; type: organism-based; details: in vivo; summary of the method: as §4

In the case of `O=C(N[C@@H](Cn1ccnc1)c1c(F)cc(-c2ccc(F)cc2)cc1F)c1ccc(-c2nnc(-c3ccccc3)o2)cc1`, the CLint scaled at 1 µM [1] is reported as 19.4 mL/min/kg, the CLhep predicted at 1 µM [2] is reported as 10.1 mL/min/kg and the CLint scaled at 1 µM [3] is reported as 55.8 mL/min/kg. For the same compound, the t1/2 [4] was 50 min, the CLint scaled at 1 µM [5] was 237 mL/min/kg and the CLhep predicted at 1 µM [6] was 65.2 mL/min/kg. For the same compound, the t1/2 [7] was 23 min, the concentration at 4 h [8] was 56 µM and the concentration at 4 h [9] was 57 µM. For the same compound, the concentration at 4 h [10] was 63 µM, the concentration at 4 h [11] was 25 µM and the concentration at 4 h [12] was 3 µM. For the same compound, the inhibition [13] was “Active”, the inhibition [14] was “Active” and the Kd [15] was 8.4 nM. For the same compound, the Kd [16] was 24 nM, the EC50 (Trypanosoma cruzi [17]) was 0.5 nM and the EC50 (Trypanosoma cruzi [18]) was 1 nM. The Activity (Mus musculus [19]) was “Non-Toxic”, the logP [20] was 5.6 and the Activity (Mus musculus [21]) was “Non-Toxic”. For the same compound, the Activity (Mus musculus [22]) was “Non-Toxic”, the Activity (Mus musculus [23]) was “Non-Toxic” and the Activity (Mus musculus [24]) was “Non-Toxic”. For the same compound, the Activity (Mus musculus [25]) was “Non-Toxic”, the Activity (Mus musculus [26]) was “Non-Toxic” and the Activity (Mus musculus [27]) was “Non-Toxic”. For the same compound, the Activity (Mus musculus [28]) was “Non-Toxic”.
